# Assay results gathered from unrelated publications.
# Compare with care: the assays were run in different laboratories.
# Target: Calcium/calmodulin-dependent protein kinase type II subunit gamma (CAMK2G, Homo sapiens, UniProt Q13555)
Structure (SMILES),observed,method,concentration,remaining binding
N[C@@H]1CCN(c2nccc(-c3cnn4ncccc34)n2)C1,binding,,1 µM,100%
CCOC(=O)c1cc2cc(-c3cc(C(=O)NCc4ccc(C(=O)O)cc4)nn3C)ccc2[nH]1,cell-free assay,competition with immobilised ligand,0.1 µM,100%
O=C(NCCCN1CCOCC1)c1ccc(Nc2ncc(Cl)c(-c3ccc(Cl)s3)n2)cc1,binding,competition with immobilised ligand,1 µM,77%
CN(C)C(=O)Cn1cc(-c2nc([C@@](C)(c3ccc(-c4cnc(N)nc4)cc3)C3CC3)no2)cn1,cell-free assay,competition with immobilised ligand,1 µM,100%
O=C(c1ccc(Nc2nccc(-c3cc4ccccc4s3)n2)cc1)N1CCC(N2CCCC2)CC1,binding,competition with immobilised ligand,1 µM,81%
C=CC(=O)N1CCC(C(=O)NCC(=O)N2CCN(c3nc(-c4cnc(N)nc4C(F)F)nc(N4CCOCC4)n3)CC2)CC1,binding,competition with immobilised ligand,1 µM,100%
Nc1ncc2c(n1)-c1c([nH]c3ccc(C#CC4CC4)cc13)CCCC2,binding,competition with immobilised ligand,1 µM,100%
CCCOc1ccc([C@H]2[C@H](C(=O)O)[C@@H](c3ccc4c(c3)OCO4)CN2CC(=O)Nc2c(CC)cccc2CC)cc1,cell-free assay,competition with immobilised ligand,1 µM,95%
FC(F)(F)Oc1cccc(-c2cnc3ccc(-c4ccncc4)nn23)c1,cell-free assay,competition with immobilised ligand,5 µM,39%
O=C(NCCCN1CCOCC1)c1ccc(Nc2nccc(-c3cc4ccccc4s3)n2)cc1,binding,competition with immobilised ligand,1 µM,90%
O=C(NCC1CCOCC1)c1n[nH]cc1NC(=O)c1c(F)cccc1F,binding,competition with immobilised ligand,1 µM,88%
CN(CCCC(F)(F)F)c1nccc(-c2cnn3ncccc23)n1,binding,,1 µM,100%
CNC(=O)[C@@H]1CC[C@@H](n2c(-c3ccc4cnccc4c3)nc3ccc(C(=O)NCc4cccc(C(N)=O)c4)cc32)C1,binding,competition with immobilised ligand,1 µM,100%
F[C@@H]1CCN(c2nccc(-c3cnn4ncccc34)n2)C1,binding,,1 µM,100%
C[C@@H]1CN(c2cc(-c3n[nH]c4ccc(OC5(C)CC5)cc34)ncn2)C[C@H](C)O1,cell-free assay,competition with immobilised ligand,0.1 µM,100%
Cc1cnn2ncc(-c3ccnc(N(C)C)n3)c2c1,binding,,1 µM,64%
CCN1CCN(Cc2ccc(C(=O)Nc3ccc(C)c(Oc4ccc5c(c4)CC(=O)N5)c3)cc2C(F)(F)F)CC1,binding,competition with immobilised ligand,1 µM,97%
CN(C)c1nccc(-c2cnc3ncccn23)n1,binding,,1 µM,100%
O=C(O)[C@H]1[C@H](Cn2nnc3ccccc3c2=O)CC[C@@H]1C(=O)c1ccc(OCCC2CCOCC2)cc1,cell-free assay,competition with immobilised ligand,1 µM,90%
CC1CCCN1c1nccc(-c2cnn3ncccc23)n1 (stereo not drawn),binding,,1 µM,100%
CO[C@H]1CC[C@H](CNc2ccc(S(=O)(=O)NC(=O)c3ccc(N4CCN(CC5=C(c6ccc(Cl)cc6)CC(C)(C)CC5)CC4)cc3Oc3cnc4[nH]ccc4c3)cc2[N+](=O)[O-])CC1,cell-free assay,competition with immobilised ligand,1 µM,75%
